# From PMC3736091 (Molecular cancer therapeutics, 2013)
# Legend:
# [1] = biological target: ATM activity in SW620 cells (Homo sapiens, UniProt Q13315); assay: Inhibition of cellular ATM activity, SW620; assay type: cell-based; conditions: 10 μM
# [2] = Plasma and tumour concentrations in SW620 tumour-bearing nude mice; assay type: in vivo
# Summary of the method: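 Female CD-1 nude mice carried SW620 s.c. flank xenografts (1×10^7 cells) of ~650 mm³. Test compound was given at 50 mg/kg i.p. in equimolar phosphoric acid/saline, pH 4. The comparator ATM inhibitor was given at 10 mg/kg i.p. in phosphoric acid, 5% DMSO, 10% encapsin, pH 4. Dosing volume was 10 ml/kg. Plasma and tumour were sampled at 1 and 4 h and analysed by HPLC; the tumour detection limit was 0.5 μM.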
# [3] = test system: PI3K; conditions: read-out: Enzyme IC50 PI3K; purified enzyme; data previously reported; cited from earlier work
# [4] = biological target: ATR (Homo sapiens, UniProt Q13535); conditions: read-out: Enzyme IC50 ATR; purified enzyme; data previously reported; cited from earlier work
# [5] = test system: PI4K; conditions: read-out: Enzyme IC50 PI4K; purified enzyme; data previously reported; cited from earlier work
# [6] = test system: human tumour cell lines; conditions: cited from earlier work
# [7] = test system: SW620 cells; assay: Clonogenic survival assay, SW620; assay type: cell-based, human; conditions: 16 hr
# Summary of the method: (§1)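 Clonogenic assay in RPMI 1640 + 10% FBS, 37°C, 5% CO2, <30 passages; HCT116-N7 stably expresses HPV16 E6. Exponentially growing cells had 16 h exposure to cytotoxic (etoposide, doxorubicin or camptothecin; etoposide 1 μM for the bar data) ± test compound 1 μM in 0.5% DMSO, then were seeded for colonies. Survival was normalised to DMSO or inhibitor-alone control. Enhancement factor = survival cytotoxic alone ÷ survival combination, per experiment; 3 independent experiments.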
# [8] = test system: LoVo cells; assay: Clonogenic survival assay, LoVo; assay type: cell-based, human; conditions: LoVo, 16 hr
# Summary of the method: as §1
# Chain of ATM activity in SW620 cells (Q13315 whole entry): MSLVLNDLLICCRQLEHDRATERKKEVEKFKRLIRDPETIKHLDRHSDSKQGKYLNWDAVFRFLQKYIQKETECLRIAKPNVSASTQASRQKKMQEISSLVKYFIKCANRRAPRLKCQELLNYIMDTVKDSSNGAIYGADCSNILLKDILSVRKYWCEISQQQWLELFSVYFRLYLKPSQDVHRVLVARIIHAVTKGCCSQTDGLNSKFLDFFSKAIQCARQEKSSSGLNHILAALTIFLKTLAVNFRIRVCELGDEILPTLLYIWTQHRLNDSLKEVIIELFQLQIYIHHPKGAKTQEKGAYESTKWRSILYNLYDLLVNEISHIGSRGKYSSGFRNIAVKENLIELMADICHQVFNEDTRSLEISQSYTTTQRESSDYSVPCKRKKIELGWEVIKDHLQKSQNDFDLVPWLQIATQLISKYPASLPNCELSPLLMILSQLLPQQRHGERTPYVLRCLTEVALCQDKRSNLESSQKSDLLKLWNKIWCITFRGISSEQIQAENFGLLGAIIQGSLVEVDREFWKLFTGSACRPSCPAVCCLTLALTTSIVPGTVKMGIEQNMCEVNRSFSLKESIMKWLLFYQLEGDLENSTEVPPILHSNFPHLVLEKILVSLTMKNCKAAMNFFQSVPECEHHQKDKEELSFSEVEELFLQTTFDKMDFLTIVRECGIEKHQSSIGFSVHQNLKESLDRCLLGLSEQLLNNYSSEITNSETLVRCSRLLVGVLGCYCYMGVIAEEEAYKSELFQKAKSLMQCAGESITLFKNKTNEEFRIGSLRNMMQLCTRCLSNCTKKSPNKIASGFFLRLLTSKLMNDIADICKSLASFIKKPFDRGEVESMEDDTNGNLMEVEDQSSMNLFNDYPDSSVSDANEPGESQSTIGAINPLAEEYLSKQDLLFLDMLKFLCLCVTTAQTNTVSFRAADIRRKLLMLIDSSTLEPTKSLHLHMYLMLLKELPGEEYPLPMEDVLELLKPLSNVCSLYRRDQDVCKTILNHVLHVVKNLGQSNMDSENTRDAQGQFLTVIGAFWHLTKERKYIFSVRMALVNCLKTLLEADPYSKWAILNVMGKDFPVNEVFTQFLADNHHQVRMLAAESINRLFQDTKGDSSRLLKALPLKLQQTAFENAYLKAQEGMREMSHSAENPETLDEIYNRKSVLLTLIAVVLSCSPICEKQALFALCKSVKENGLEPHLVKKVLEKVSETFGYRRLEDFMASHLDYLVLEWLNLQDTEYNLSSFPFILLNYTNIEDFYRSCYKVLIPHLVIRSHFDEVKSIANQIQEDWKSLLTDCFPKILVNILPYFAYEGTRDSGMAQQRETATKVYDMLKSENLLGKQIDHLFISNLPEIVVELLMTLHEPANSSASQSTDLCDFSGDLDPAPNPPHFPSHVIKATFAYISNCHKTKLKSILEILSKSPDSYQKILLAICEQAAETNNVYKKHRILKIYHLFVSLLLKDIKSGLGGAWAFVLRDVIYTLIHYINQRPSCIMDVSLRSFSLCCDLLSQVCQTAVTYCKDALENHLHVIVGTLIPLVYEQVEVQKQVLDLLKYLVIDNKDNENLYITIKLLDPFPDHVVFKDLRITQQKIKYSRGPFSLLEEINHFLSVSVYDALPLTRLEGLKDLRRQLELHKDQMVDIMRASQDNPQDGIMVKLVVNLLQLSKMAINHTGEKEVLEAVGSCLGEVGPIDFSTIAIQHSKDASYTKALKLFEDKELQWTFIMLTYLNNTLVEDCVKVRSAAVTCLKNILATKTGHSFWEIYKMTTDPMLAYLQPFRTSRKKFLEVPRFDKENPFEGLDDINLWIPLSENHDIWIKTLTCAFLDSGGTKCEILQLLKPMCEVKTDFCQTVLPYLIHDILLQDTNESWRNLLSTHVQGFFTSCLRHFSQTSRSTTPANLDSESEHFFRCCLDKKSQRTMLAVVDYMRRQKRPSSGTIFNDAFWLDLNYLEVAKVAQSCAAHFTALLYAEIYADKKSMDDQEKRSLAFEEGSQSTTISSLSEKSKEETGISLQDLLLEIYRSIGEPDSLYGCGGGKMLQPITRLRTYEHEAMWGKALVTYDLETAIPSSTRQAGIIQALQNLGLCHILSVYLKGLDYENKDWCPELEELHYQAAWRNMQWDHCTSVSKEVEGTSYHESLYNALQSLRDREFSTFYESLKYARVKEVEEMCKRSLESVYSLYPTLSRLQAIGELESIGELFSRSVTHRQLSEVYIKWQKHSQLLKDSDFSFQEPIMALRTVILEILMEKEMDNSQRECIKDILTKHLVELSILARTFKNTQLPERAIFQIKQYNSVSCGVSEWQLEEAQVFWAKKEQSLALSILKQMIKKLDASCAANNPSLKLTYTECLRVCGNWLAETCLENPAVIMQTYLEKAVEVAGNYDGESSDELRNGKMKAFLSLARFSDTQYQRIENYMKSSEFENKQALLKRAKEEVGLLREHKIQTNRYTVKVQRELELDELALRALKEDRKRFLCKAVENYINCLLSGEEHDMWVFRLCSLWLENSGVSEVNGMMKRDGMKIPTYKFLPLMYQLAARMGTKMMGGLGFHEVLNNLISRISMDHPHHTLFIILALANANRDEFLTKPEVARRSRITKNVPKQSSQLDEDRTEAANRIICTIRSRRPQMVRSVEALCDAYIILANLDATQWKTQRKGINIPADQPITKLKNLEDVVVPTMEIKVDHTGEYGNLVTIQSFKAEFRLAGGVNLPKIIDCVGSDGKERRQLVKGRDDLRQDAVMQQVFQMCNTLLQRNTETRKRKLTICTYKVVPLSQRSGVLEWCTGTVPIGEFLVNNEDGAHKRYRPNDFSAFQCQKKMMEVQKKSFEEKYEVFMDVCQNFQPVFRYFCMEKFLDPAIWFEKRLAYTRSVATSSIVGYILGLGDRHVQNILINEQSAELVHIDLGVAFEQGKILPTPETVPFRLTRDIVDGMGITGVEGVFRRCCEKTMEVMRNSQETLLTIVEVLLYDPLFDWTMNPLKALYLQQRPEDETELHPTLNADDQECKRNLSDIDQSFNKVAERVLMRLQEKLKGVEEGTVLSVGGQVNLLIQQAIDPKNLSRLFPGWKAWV
smiles,measurement,setting,value
O=c1cc(-c2cccc3c2Sc2ccccc2S3)oc(N2CCOCC2)c1 [KU55933],Inhibition of ATM activity,[1],substantially inhibited ATM activity
same,Tumour concentration,"[2]; 10 mg/kg i.p., SW620 xenograft, below limit of detection",< 0.5 µM
same,Plasma concentration,"[2]; single dose 10 mg/kg i.p., SW620-bearing nude mice",over 1 μM
same,IC50,[3],1.7 µM
same,IC50,[4],> 10 µM
same,IC50,[5],> 10 µM
same,Concentration needed to induce in vitro chemo- and radio-sensitisation,[6],10 µM
C[C@@H]1CN(CC(=O)Nc2ccc3c(c2)Cc2cccc(-c4cc(=O)cc(N5CCOCC5)o4)c2S3)C[C@H](C)O1 [KU-600019],Concentration needed to induce in vitro chemo- and radio-sensitisation,[6],3 µM
"COc1cc([C@@H]2c3cc4c(cc3[C@@H](O[C@@H]3O[C@@H]5CO[C@@H](C)O[C@H]5[C@H](O)[C@H]3O)[C@H]3COC(=O)[C@H]23)OCO4)cc(OC)c1O [Etoposide, etoposide, reference compound]",% Survival Cytotoxic alone,"[7]; SW620, cytotoxic 100 nM",89 ± 8.3%
same,% Survival Cytotoxic alone,"[7]; SW620, cytotoxic 1 μM",3.8 ± 1.1%
same,% Survival Cytotoxic alone,[8]; cytotoxic 100 nM,58 ± 8.3%
same,% Survival Cytotoxic alone,[8]; cytotoxic 1 μM,3.9 ± 0.8%
"CC[C@@]1(O)C(=O)OCc2c1cc1n(c2=O)Cc2cc3ccccc3nc2-1 [Camptothecin, camptothecin, reference compound]",% Survival Cytotoxic alone,"[7]; SW620, cytotoxic 10 nM",2.4 ± 0.2%
same,% Survival Cytotoxic alone,[8]; cytotoxic 10 nM,33 ± 7.9%
